This passage reports IC50 results from ChEMBL document CHEMBL1135333, “Long-chain aminoalcohol and diamine derivatives induce apoptosis through a caspase-3 dependent pathway” (Bioorg Med Chem Lett, 2002).

Assay [1] concerns Jurkat. The experiment in a line: Inhibitory concentration required for 50% apoptosis induction was evaluated using jurkat cells (T-lymphoma cells); NA means not active. It is filed as functional, cell-based, Homo sapiens. An outline of the steps: (§1)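 Jurkat T-lymphoma cells exposed 24 h to rising concentrations (0.1–100 μM). Ethanol-fixed cells then RNase-digested and stained with propidium iodide. Flow-cytometric cell-cycle analysis scored the hypodiploid (sub-G0/G1) fraction as apoptotic cells with fragmented DNA. IC50 taken from these concentration–response series.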

The test system of assay [2] is Jurkat. The experiment in a line: Inhibitory concentration required for 50% apoptosis induction was evaluated using jurkat cells (T-lymphoma cells). Format: functional, cell-based. As to conditions: Homo sapiens; call rule not given here. In short, it runs like this:
as §1

For `CCCCCCCCCCCCCCC(=O)NC(CCCCCCCCCCCCCC)COC(=O)CCCCCC` (stereo not given), the IC50 – broadly, the concentration at which inhibition is half-maximal – with Jurkat [1] is on record as “Not Active”.
Take `CCCCCCCCCCCCCCC(CO)NC(=O)CCCC(=O)O` (stereo not given): the IC50 with Jurkat [2] came out at 24 µM.
In the assay with Jurkat [2], `CCCCCCCCCCCCCCC(O)CNC1CCCCC1` (stereo not given) returned an IC50 of 6 µM.
With `CCCCCCCCCCCCCCC(CN(CC)CC)NCCCCC(=O)O` (stereo not given), the IC50 entry in the assay on Jurkat [1] is “Not Active”.
Compound `CCCCCCCCCCCCCCC(N)COCc1ccccc1` (stereo not given) had a half-maximal inhibitory concentration (IC50) in the assay on Jurkat [2] of 3 µM. In other words, the single-digit micromolar range.
In turn, `CCCCCCCCCCCCCCC(CNCC)NC(=O)OC(C)(C)C` (stereo not given) registered an IC50 in the assay with Jurkat [2] of 6 µM.
On the same count and under the same terms, under `CCCCCCCCCCCCCCC(CNCC(=O)OCC)NC(=O)OC(C)(C)C` (stereo not given) stands 28 µM; under `CCCCCCCCCCCCCCC(CO)N(CC)CC` (stereo not given), 1 µM.
Regarding `CCCCCCCCCCCCCCC(COC(=O)CCCCCC)NC(=O)CCCCCC` (stereo not given), the IC50 result with Jurkat [1] is “Not Active”.
As to `CCCCCCCCCCCCCCC(CO)NCCCCCC` (stereo not given), the IC50 in the assay with Jurkat [2] came to 6 µM.
The compound `CCCCCCCCCCCCCCC(CN)NC(=O)OC(C)(C)C` (stereo not given) yielded an IC50 in the assay with Jurkat [2] of 6 µM.
On the same count and under the same terms, in the case of `CCCCCCCCCCCCCCC(N)CNCC(=O)O` (stereo not given) it was 31 µM; in that of `CCCCCCCCCCCCCCC(O)CNCc1ccccc1` (stereo not given), 27 µM; in that of `CCCCCCCCCCCCCCC(CO)NCC` (stereo not given), 6 µM.
Still for that read-out and setting: in the case of `CCCCCCCCCCCCCCC(COCc1ccccc1)NC(=O)CCCC(=O)O` (stereo not given) it was greater than 50 µM; in that of `CCCCCCCCCCCCCCC(COCc1ccccc1)NCC(=O)O` (stereo not given), 3 µM; in that of `CCCCCCCCCCCCCCC(CO)NC(=O)OC(C)(C)C` (stereo not given), 28 µM.
The compound `CCCCCCCCCCCCCCC(CN(CC(=O)OCC)CC(=O)OCC)NC(=O)OC(C)(C)C` (stereo not given) displayed an IC50 in the assay with Jurkat [2] greater than 60 µM.
`CCCCCCCCCCCCCCC(COCc1ccccc1)NC(=O)CCC(=O)O` (stereo not given) came in with an IC50 in the assay on Jurkat [2] of 30 µM.
In the assay on Jurkat [2], `CCCCCCCCCCCCCCC(CN(CC)CC)NC(=O)OC(C)(C)C` (stereo not given) came in with an IC50 of 21 µM. The IC50 values of the last two compounds are within 1.5-fold of each other.
Turning to `CCCCCCCCCCCCCCC(N)CNCC(=O)OCC` (stereo not given), the IC50 result in the assay with Jurkat [1] is given as “Not Active”.
In turn, `CCCCCCCCCCCCCCC(COCc1ccccc1)N(CC)CC` (stereo not given) yielded an IC50 in the assay on Jurkat [2] of 20 µM.
In turn, `CCCCCCCCCCCCCCC(N)CN(CC(=O)OCC)CC(=O)OCC` (stereo not given) yielded an IC50 in the assay with Jurkat [2] of 32 µM.
On the same count and under the same terms, under `CCCCCCCCCCCCCCC(N)CO` (stereo not given) stands 7 µM; under `CCCCCCCCCCCCCCC(N)CN(CC)CC` (stereo not given), 7 µM.
Consider `CCCCCCCCCCCCCCC(=O)NC(CCCCCCCCCCCCCC)COC(=O)CCCCCCCCCCCCCC` (stereo not given), for which, in the assay with Jurkat [1], the IC50 result is “Not Active”.
On to `CCCCCCCCCCCCCCC(COCc1ccccc1)NCC` (stereo not given), for which, in the assay on Jurkat [2], the midpoint of inhibition, the IC50, lay at 6 µM.
As for `CCCCCCCCCCCCCCC(N)CNCCCCC(=O)O` (stereo not given), in the assay with Jurkat [2], 55 µM corresponded to half-maximal inhibition (IC50).
As for `CCCCCCCCCCCCCCC(CNCCCCC(=O)O)NC(=O)OC(C)(C)C` (stereo not given), in the assay with Jurkat [2], the IC50 turned out to be 18 µM.
On to `CCCCCCCCCCCCCCC(N)CN` (stereo not given), for which half-maximal inhibition with Jurkat [2] (IC50) was put at 55 µM. This IC50 is about 3.1-fold higher than that of the compound before.
